In ChEMBL document CHEMBL4725247, “Cytosolic delivery of peptidic STAT3 SH2 domain inhibitors” (Bioorg Med Chem, 2020):
Calls of active or inactive are those of the source. The rule behind the calls is not given here. Where a SMILES comes first, the peptide text is derived from it. Bridges are numbered along the chain shown (N, C = ends). Roman numbers before positions name the chains, in order. [ ]: non-standard residue; d: D form. F2Pmp = N[C@@H](Cc1ccc(C(F)(F)P(=O)(O)O)cc1)C(=O)O; pY = N[C@@H](Cc1ccc(OP(=O)(O)O)cc1)C(=O)O; 2Nal = N[C@@H](Cc1ccc2ccccc2c1)C(=O)O; βAla = NCCC(=O)O

What was measured:
[1] = Stability in human HeLa cell lysate assessed as compound remaining at 150 uM measured after 24 hrs by reverse-phase HPLC assay; format: ADME, subcellular; details: read-out: Stabilty
Procedure, shortened: (§1)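 Clarified lysate made from HeLa cells lysed on ice for 15 min in 50 mM Tris, 250 mM NaCl, 0.5% IGEPAL CA-630, pH 8.0. Peptide added at 150 μM and held at 37 °C. Peak area normalized to time zero.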

[2] = biological target: Signal transducer and activator of transcription 3 (Homo sapiens) (UniProt P40763); experiment: Inhibition of OSM-stimulated STAT3 activity in human U3A cell at 25 uM pretreated for 24 hrs followed by OSM stimulation and measured after 6 hrs by bright Glo-luciferase reporter gene assay
Procedure, shortened: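 STAT3-luc U3A fibrosarcoma reporter cells seeded at 10⁴ cells/well overnight. Pretreated with peptide or vehicle (10 or 25 μM) for 24 h at 37 °C in DMEM + 10% FBS, then stimulated 6 h with OSM 10 ng/mL. Luciferase read by Bright-Glo luminescence. Controls: OSM alone and unstimulated cells.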

MDA-MB-468 = experiment: Cytotoxicity against human MDA-MB-468 cells assessed as cell viability at 25 uM measured after 72 hrs by Celltiter-Glo assay; format: functional, cell-based
Procedure, shortened: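 MDA-MB-468 breast cancer cells seeded at 3 × 10³ cells/well overnight, then given peptide or vehicle (10 or 25 μM) and kept at 37 °C for 72 h. Viability read by CellTiter-Glo luminescence.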

[3] = Stability of the compound in DMEM with 10% FBS (fetal bovine serum) at 150 uM measured at 24 hrs by reverse-phase HPLC assay
[4] = Stability in human HeLa cell lysate assessed as compound remaining at 150 uM measured after 1 hr by reverse-phase HPLC assay; format: ADME, subcellular; details: read-out: Stabilty; procedure, shortened: as §1

Chain of Signal transducer and activator of transcription 3 (Homo sapiens) (P40763 whole entry): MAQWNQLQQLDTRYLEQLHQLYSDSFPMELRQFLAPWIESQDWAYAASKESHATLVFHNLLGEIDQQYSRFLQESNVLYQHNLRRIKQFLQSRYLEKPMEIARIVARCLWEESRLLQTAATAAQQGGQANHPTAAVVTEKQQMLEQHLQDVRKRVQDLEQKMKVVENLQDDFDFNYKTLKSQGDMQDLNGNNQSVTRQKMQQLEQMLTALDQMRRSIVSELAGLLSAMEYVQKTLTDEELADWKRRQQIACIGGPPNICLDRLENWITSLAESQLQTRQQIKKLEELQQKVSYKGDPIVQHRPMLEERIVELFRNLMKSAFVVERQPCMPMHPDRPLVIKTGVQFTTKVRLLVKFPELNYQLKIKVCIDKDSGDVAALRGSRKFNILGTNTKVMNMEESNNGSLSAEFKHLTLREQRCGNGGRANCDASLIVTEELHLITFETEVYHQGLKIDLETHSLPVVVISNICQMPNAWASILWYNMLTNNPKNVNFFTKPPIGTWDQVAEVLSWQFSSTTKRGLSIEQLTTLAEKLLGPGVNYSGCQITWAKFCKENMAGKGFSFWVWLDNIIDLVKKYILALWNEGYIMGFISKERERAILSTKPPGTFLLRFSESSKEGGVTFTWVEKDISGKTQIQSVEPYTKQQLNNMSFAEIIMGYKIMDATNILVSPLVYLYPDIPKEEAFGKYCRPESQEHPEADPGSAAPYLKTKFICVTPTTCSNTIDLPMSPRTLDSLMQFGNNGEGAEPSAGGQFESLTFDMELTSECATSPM

remaining at 1 h, 150 µM [4] [%] | Structure (SMILES) | remaining at 24 h, 150 µM [1] [%] | inhibition [2] | Activity (MDA-MB-468) | Stabilty [3]
 | CC(C)C[C@H](NC(=O)[C@H](Cc1ccc(C(F)(F)P(=O)(O)O)cc1)NC(=O)CNC(=O)CCNC(=O)CCNC(=O)CC[C@@H]1NC(=O)[C@@H](CCCNC(=N)N)NC(=O)[C@H](CCCNC(=N)N)NC(=O)[C@@H](CCCNC(=N)N)NC(=O)[C@H](CCCNC(=N)N)NC(=O)[C@H](Cc2ccc3ccccc3c2)NC(=O)[C@@H](Cc2ccccc2)NC(=O)[C@H](Cc2ccccc2)NC1=O)C(=O)N1CCC[C@H]1C(=O)N(C)[C@@H](CCC(N)=O)C(=O)N[C@H](C(=O)N[C@H](C(N)=O)C(C)C)[C@@H](C)O | 100 | inactive | inactive | 
 | CC(C)C[C@H](NC(=O)[C@H](Cc1ccc(C(F)(F)P(=O)(O)O)cc1)NC(=O)CNC(=O)CCNC(=O)CCNC(=O)CC[C@@H]1NC(=O)[C@@H](CCCNC(=N)N)NC(=O)[C@H](CCCNC(=N)N)NC(=O)[C@@H](CCCNC(=N)N)NC(=O)[C@H](CCCNC(=N)N)NC(=O)[C@H](Cc2ccc3ccccc3c2)NC(=O)[C@@H](Cc2ccccc2)NC(=O)[C@H](Cc2ccccc2)NC1=O)C(=O)N1CCC[C@H]1C(=O)N[C@@H](CCC(N)=O)C(=O)N[C@H](C(=O)N[C@H](C(N)=O)C(C)C)[C@@H](C)O (I: cyclo(F[dF][2Nal]R[dR]R[dR]E) / II: [βAla][βAla]G[F2Pmp]LPQTV-NH2; amide I:8-II:N) |  | inactive |  | Stable
< 20 | CC(C)C[C@H](NC(=O)[C@H](Cc1ccc(OP(=O)(O)O)cc1)NC(=O)CNC(=O)CCNC(=O)CCNC(=O)CC[C@@H]1NC(=O)[C@@H](CCCNC(=N)N)NC(=O)[C@H](CCCNC(=N)N)NC(=O)[C@@H](CCCNC(=N)N)NC(=O)[C@H](CCCNC(=N)N)NC(=O)[C@H](Cc2ccc3ccccc3c2)NC(=O)[C@@H](Cc2ccccc2)NC(=O)[C@H](Cc2ccccc2)NC1=O)C(=O)N1CCC[C@H]1C(=O)N[C@@H](CCC(N)=O)C(=O)N[C@H](C(=O)N[C@H](C(N)=O)C(C)C)[C@@H](C)O (I: cyclo([2Nal]R[dR]R[dR]EF[dF]) / II: [βAla][βAla]G[pY]LPQTV-NH2; amide I:6-II:N) |  | inactive |  | Unstable
